In ChEMBL document CHEMBL3421615, “Synthesis and identification of unprecedented selective inhibitors of CK1ε” (Eur J Med Chem, 2015):

What was measured:
[1] = system: SW1573; test: Antiproliferative activity against human SW1573 cells after 48 hrs incubation by SRB assay; format: functional; conditions: SW1573, 48 h
How it was run: (§1)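 Cells kept in RPMI 1640 with 5% heat-inactivated FCS and 2 mM L-glutamine at 37 °C, 5% CO2. Plated at 10 000 (HBL-100, HeLa, SW1573), 15 000 (T-47D) or 20 000 (WiDr) cells/well. Dosing began day 1, in triplicate, over 1–100 range. DMSO stocks at 400× final top concentration; vehicle control 0.25% DMSO. Exposure 48 h, then TCA fixation 60 min at 4 °C. SRB read-out at 492 nm, background-corrected; GI50 from dose–response.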

[2] = system: HeLa; test: Antiproliferative activity against human HeLa cells after 48 hrs incubation by SRB assay; format: functional; how it was run: as §1
[3] = Antiproliferative activity against human HBL100 cells after 48 hrs incubation by SRB assay; format: functional; conditions: HBL-100, 48 h; how it was run: as §1
[4] = system: T47D; test: Antiproliferative activity against human T47D cells after 48 hrs incubation by SRB assay; format: functional; how it was run: as §1
[5] = system: WiDr; test: Antiproliferative activity against human WiDr cells after 48 hrs incubation by SRB assay; format: functional; how it was run: as §1
[6] = target: Casein kinase I isoform gamma-2 (Homo sapiens) (UniProt P78368); test: Inhibition of human Casein kinase 1 gamma 2 assessed as residual activity at 10 uM relative to control
How it was run: (§2)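 KINOMEscan active-site-directed competition binding run against a 456-kinase panel (scanMAX), each compound at a single 10 µM concentration. Binding reported as percent of control, with DMSO set to 100%Ctrl and a positive control set to 0%Ctrl. Hit cut-off is 35%Ctrl.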

[7] = target: Casein kinase I isoform gamma-1 (Homo sapiens) (UniProt Q9HCP0); test: Inhibition of human Casein kinase 1 gamma 1 assessed as residual activity at 10 uM relative to control; how it was run: as §2
[8] = target: Casein kinase I isoform alpha (Homo sapiens) (UniProt P48729); test: Inhibition of human Casein kinase 1 alpha 1 assessed as residual activity at 10 uM relative to control; how it was run: as §2
[9] = target: Casein kinase I isoform gamma-3 (Homo sapiens) (UniProt Q9Y6M4); test: Inhibition of human Casein kinase 1 gamma 3 assessed as residual activity at 10 uM relative to control; how it was run: as §2
[10] = target: Casein kinase II subunit alpha (Homo sapiens) (UniProt P68400); test: Inhibition of human Casein kinase 2 alpha 1 polypeptide assessed as residual activity at 10 uM relative to control; how it was run: as §2
[11] = target: T1, Casein kinase I isoform alpha-like (Homo sapiens) (UniProt Q8N752); test: Inhibition of human Casein kinase 1 alpha 1-like assessed as residual activity at 10 uM relative to control; how it was run: as §2
T1 sequence (whole entry): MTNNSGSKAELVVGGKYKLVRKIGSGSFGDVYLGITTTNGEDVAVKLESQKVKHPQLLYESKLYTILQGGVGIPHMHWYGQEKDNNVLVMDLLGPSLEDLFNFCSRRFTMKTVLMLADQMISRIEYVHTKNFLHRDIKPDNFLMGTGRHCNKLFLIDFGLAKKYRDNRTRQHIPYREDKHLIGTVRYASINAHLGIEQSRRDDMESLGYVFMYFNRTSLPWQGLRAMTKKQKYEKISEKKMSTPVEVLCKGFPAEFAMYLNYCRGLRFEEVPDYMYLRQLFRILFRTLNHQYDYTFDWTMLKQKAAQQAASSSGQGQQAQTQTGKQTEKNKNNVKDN

[12] = target: Casein kinase I isoform delta (Homo sapiens) (UniProt P48730); test: Inhibition of human Casein kinase 1 delta assessed as residual activity at 10 uM relative to control; how it was run: as §2
[13] = target: Casein kinase II subunit alpha' (Homo sapiens) (UniProt P19784); test: Inhibition of human Casein kinase 2 alpha prime polypeptide assessed as residual activity at 10 uM relative to control; how it was run: as §2
[14] = target: Casein kinase I isoform epsilon (Homo sapiens, UniProt P49674); test: Inhibition of human Casein kinase 1 epsilon assessed as residual activity at 10 uM relative to control; how it was run: as §2
Sequence of Casein kinase I isoform epsilon (P49674 whole entry, looked up, canonical isoform): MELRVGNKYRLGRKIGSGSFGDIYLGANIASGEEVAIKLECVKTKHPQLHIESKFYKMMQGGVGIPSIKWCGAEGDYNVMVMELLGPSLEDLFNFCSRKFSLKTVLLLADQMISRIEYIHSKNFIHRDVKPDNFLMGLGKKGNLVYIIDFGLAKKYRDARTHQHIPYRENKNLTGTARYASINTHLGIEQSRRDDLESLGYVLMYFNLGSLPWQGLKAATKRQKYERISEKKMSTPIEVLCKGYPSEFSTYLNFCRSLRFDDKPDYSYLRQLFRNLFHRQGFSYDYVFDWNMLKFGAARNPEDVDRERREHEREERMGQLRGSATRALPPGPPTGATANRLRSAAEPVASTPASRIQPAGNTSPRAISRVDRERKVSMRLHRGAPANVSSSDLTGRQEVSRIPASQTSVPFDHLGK

Sequence of Casein kinase II subunit alpha' (Homo sapiens) (P19784 whole entry, looked up, canonical isoform): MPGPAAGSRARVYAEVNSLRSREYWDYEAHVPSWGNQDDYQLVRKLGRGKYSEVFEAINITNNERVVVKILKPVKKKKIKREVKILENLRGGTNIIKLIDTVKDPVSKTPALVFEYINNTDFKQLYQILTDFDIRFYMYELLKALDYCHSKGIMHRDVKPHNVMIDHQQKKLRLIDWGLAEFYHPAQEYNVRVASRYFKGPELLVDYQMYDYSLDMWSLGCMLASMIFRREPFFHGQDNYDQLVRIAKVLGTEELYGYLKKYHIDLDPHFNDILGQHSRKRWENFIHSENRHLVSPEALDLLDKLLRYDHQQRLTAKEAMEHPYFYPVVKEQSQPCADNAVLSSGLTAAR
Sequence of Casein kinase I isoform gamma-1 (Homo sapiens) (Q9HCP0 whole entry, looked up, canonical isoform): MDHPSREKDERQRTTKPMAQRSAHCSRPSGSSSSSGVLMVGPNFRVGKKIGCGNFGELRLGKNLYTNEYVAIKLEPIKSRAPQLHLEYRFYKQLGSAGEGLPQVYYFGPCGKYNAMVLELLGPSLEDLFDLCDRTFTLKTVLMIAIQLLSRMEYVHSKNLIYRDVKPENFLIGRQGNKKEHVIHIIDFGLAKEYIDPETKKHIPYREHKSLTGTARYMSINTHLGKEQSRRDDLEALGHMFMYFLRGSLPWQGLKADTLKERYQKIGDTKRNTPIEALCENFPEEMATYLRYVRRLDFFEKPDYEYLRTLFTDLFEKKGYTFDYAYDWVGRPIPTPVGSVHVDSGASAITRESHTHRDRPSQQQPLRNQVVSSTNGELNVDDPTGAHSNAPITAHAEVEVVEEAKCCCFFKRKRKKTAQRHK
Sequence of Casein kinase I isoform gamma-2 (Homo sapiens) (P78368 whole entry, looked up, canonical isoform): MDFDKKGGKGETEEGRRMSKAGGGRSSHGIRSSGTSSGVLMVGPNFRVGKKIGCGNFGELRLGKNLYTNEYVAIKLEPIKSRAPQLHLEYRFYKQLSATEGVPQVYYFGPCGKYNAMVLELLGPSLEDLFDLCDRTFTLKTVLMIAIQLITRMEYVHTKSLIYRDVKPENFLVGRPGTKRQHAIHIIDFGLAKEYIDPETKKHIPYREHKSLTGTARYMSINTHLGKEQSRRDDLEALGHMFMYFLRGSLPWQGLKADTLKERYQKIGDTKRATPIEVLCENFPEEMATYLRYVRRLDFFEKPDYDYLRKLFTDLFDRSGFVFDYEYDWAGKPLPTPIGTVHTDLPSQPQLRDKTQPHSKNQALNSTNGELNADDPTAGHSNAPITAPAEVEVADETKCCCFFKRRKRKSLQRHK
Sequence of Casein kinase I isoform gamma-3 (Homo sapiens) (Q9Y6M4 whole entry, looked up, canonical isoform): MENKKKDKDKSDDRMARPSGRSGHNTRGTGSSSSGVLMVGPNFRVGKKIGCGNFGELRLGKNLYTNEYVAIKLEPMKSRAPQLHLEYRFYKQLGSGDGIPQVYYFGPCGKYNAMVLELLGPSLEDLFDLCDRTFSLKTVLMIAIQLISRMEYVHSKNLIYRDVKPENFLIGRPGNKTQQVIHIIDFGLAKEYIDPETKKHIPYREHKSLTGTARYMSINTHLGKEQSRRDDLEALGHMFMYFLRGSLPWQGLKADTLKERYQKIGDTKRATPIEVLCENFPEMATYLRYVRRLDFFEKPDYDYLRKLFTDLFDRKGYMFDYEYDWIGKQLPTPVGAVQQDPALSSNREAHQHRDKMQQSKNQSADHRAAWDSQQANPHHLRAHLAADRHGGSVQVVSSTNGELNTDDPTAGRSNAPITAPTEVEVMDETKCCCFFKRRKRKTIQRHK
Sequence of Casein kinase II subunit alpha (Homo sapiens) (P68400 whole entry, looked up, canonical isoform): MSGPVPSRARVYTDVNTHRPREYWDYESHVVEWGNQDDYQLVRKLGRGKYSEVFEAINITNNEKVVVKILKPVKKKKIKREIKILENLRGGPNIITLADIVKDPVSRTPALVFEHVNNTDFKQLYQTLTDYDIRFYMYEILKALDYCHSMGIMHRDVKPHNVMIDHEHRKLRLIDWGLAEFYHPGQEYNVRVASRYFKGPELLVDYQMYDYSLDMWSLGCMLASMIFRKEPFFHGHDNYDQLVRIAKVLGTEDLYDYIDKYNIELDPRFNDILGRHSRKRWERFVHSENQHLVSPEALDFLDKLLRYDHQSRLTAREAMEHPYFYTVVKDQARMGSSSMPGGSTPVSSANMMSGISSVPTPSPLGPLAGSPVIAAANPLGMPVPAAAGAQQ
Sequence of Casein kinase I isoform delta (Homo sapiens) (P48730 whole entry, looked up, canonical isoform): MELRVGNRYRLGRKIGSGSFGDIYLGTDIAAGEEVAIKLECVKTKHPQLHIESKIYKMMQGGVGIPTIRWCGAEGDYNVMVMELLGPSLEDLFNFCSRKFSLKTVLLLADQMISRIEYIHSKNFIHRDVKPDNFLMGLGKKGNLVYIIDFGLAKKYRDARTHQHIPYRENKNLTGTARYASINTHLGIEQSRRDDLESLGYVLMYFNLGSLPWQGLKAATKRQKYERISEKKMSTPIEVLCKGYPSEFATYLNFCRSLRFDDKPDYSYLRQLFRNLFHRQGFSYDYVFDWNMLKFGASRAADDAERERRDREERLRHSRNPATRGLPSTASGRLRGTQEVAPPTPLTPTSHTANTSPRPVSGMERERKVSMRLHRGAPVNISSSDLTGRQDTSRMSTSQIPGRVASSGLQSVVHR
Sequence of Casein kinase I isoform alpha (Homo sapiens) (P48729 2-337 limits assumed): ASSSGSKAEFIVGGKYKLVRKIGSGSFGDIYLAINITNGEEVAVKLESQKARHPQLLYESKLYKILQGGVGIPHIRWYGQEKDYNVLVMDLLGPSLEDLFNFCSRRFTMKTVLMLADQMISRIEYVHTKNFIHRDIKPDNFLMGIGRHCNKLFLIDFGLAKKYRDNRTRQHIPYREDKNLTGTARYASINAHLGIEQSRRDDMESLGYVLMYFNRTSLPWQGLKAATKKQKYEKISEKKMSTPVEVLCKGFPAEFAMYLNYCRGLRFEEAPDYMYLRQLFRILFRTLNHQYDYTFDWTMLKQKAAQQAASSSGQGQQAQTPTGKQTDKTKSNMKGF

| SMILES | GI50 [1] [µM] | GI50 [2] [µM] | GI50 [4] [µM] | Activity [6] [%] | Activity [7] [%] | Activity [8] [%] | Activity [9] [%] | Activity [10] [%] | Activity [11] [%] | Activity [12] [%] | Activity [13] [%] | Activity [14] [%] | GI50 [3] [µM] | GI50 [5] [µM] |
| --- | --- | --- | --- | --- | --- | --- | --- | --- | --- | --- | --- | --- | --- | --- |
| CCCCCCCCC[C@@H](O)[C@@H](N)Cc1ccc(O)cc1 | 18 | 20 | 17 |  |  |  |  |  |  |  |  |  | 14 | 12 |
| CCCCCCCCC[C@@H](O)[C@@H](N)[C@@H](C)O | 17 | 17 | 16 |  |  |  |  |  |  |  |  |  | 13 | 14 |
| CCCCCCCCC[C@@H](O)[C@@H](N)C(C)C | 17 | 20 | 17 |  |  |  |  |  |  |  |  |  | 14 | 11 |
| CCCCCCCCCCCCCCC[C@@H](O)[C@@H](N)[C@@H](C)O | 17 | 19 | 19 | 87 | 100 | 100 | 82 | 71 | 100 | 90 | 100 | 43 | 21 | 18 |
| CCCCCCCCC[C@@H](O)[C@@H](N)Cc1ccccc1 | 16 | 18 | 17 | 96 | 100 | 95 | 71 | 70 | 88 | 93 | 100 | 27 | 14 | 12 |
| CCCCCCCCC[C@@H](O)[C@@H](N)C(C)CC (single isomer, unassigned) | 13 | 20 | 14 |  |  |  |  |  |  |  |  |  | 13 | 2.3 |
| CCCCCCCCC[C@@H](O)[C@@H](N)CC(C)C | 14 | 21 | 11 |  |  |  |  |  |  |  |  |  | 14 | 5.9 |

Compounds with a lower GI50 [1], results first:

| GI50 [1] [µM] | GI50 [2] [µM] | GI50 [4] [µM] | Activity [6] [%] | Activity [7] [%] | Activity [8] [%] | Activity [9] [%] | Activity [10] [%] | Activity [11] [%] | Activity [12] [%] | Activity [13] [%] | Activity [14] [%] | SMILES | GI50 [3] [µM] | GI50 [5] [µM] |
| --- | --- | --- | --- | --- | --- | --- | --- | --- | --- | --- | --- | --- | --- | --- |
| 7.2 | 21 | 18 |  |  |  |  |  |  |  |  |  | CCCCCCCCCCCCCCC[C@@H](O)[C@@H](N)C(C)C | 4.9 | 20 |
| 9.5 | 9.2 | 12 |  |  |  |  |  |  |  |  |  | CCCCCCCCC[C@@H](O)[C@H](C)N | 6.6 | 17 |
| 1.3 | 2.6 | 0.9 | 100 | 98 | 100 | 100 | 87 | 100 | 100 | 98 | 60 | CCCCCCCCCCCCCCC[C@@H](O)[C@H](C)N | 2.3 | 0.7 |
| 3 | 2 | 15 |  |  |  |  |  |  |  |  |  | COc1cc([C@@H]2c3cc4c(cc3[C@@H](O[C@@H]3O[C@@H]5CO[C@@H](C)O[C@H]5[C@H](O)[C@H]3O)[C@H]3COC(=O)[C@H]23)OCO4)cc(OC)c1O [ETOPOSIDE] | 1.9 | 26 |
| 4.5 | 15 | 22 |  |  |  |  |  |  |  |  |  | CCCCCCCCCCCCCCC[C@@H](O)[C@@H](N)CO [DIHYDROSPINGOSINE] | 25 | 19 |
| 2.8 | 19 | 15 | 94 | 98 | 93 | 93 | 84 | 91 | 89 | 100 | 48 | CCCCCCCCCCCCCCC[C@@H](O)[C@@H](N)CC(C)C | 2.4 | 4.9 |
| 2.1 | 1.3 | 1.8 |  |  |  |  |  |  |  |  |  | CCCCCCCCCCCCCCC[C@@H](O)[C@@H](N)Cc1ccccc1 | 2.9 | 2.3 |
| 3.4 | 20 | 17 |  |  |  |  |  |  |  |  |  | CCCCCCCCCCCCCCC[C@@H](O)[C@@H](N)C(C)CC (single isomer, unassigned) | 2.4 | 13 |
